The results in this text go back to ChEMBL document CHEMBL3352121, “Modulation of Activity Profiles for Largazole-Based HDAC Inhibitors through Alteration of Prodrug Properties” (ACS Med Chem Lett, 2014).

For one data set, the target named is Histone deacetylase 5 (Homo sapiens, UniProt Q9UQL6). Description: Inhibition of HDAC5 (unknown origin) at 1 uM incubated for 30 mins in presence of BSA and DTT by fluorescence assay. A digest of the protocol: (§1)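 Purified HDAC isoforms were tested up to a maximum of 1 μM. IC50 values are averages of duplicate experiments. Disulfide compounds were pretreated with DTT to reduce the disulfide bond.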

Another data set concerns the target Histone deacetylase 4 (Homo sapiens, UniProt P56524). Description: Inhibition of HDAC4 (unknown origin) at 1 uM incubated for 30 mins in presence of BSA and DTT by fluorescence assay. The method in brief: as §1
The target of data set [1] is T1, Histone deacetylase 9 (Homo sapiens, UniProt Q9UKV0). Description: Inhibition of HDAC9 (unknown origin) incubated for 30 mins in presence of BSA and DTT by fluorescence assay. The method in brief: as §1
In the next data set the target is Histone deacetylase 2 (Homo sapiens, UniProt Q92769). Description: Inhibition of HDAC2 (unknown origin) incubated for 30 mins in presence of BSA and DTT by fluorescence assay.
Another data set addresses Histone deacetylase 3 (Homo sapiens, UniProt O15379). Description: Inhibition of HDAC3 (unknown origin) incubated for 30 mins in presence of BSA and DTT by fluorescence assay. The method in brief: as §1
For data set [2], the target named is T1, Histone deacetylase 9. Description: Inhibition of HDAC9 (unknown origin) at 1 uM incubated for 30 mins in presence of BSA and DTT by fluorescence assay. The method in brief: as §1
The target in another data set is T2, Histone deacetylase 11 (Homo sapiens, UniProt Q96DB2).
T2 sequence (Q96DB2 whole entry): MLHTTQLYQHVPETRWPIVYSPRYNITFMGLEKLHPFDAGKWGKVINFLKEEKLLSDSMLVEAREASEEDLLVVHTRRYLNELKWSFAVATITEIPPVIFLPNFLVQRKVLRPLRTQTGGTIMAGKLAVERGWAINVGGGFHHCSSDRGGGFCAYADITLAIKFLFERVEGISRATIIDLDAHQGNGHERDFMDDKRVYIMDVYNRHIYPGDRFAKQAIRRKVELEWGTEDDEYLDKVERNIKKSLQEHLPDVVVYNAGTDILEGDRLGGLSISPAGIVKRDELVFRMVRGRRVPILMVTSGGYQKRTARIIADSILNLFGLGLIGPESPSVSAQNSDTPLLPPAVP
Description: Inhibition of HDAC11 (unknown origin) incubated for 3 hrs in presence of BSA and DTT by fluorescence assay. The method in brief:
as §1

The target in data set [3] is T3, Polyamine deacetylase HDAC10 (Homo sapiens, UniProt Q969S8).
T3 sequence (Q969S8 whole entry): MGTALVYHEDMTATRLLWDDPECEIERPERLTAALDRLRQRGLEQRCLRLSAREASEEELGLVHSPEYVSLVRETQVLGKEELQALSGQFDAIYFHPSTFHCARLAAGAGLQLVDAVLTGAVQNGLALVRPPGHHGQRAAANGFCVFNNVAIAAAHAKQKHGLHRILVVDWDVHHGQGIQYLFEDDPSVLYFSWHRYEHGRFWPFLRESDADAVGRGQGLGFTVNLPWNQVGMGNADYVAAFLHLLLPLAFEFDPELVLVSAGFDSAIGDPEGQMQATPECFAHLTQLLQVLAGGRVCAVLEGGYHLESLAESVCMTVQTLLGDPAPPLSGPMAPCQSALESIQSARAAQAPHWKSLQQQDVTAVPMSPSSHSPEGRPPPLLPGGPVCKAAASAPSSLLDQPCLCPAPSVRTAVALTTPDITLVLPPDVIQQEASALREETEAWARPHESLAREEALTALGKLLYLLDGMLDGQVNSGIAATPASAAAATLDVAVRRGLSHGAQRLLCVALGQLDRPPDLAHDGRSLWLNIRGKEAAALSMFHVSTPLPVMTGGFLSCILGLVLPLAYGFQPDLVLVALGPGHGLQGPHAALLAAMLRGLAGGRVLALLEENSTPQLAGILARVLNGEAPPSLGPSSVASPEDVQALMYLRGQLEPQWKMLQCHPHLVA
Description: Inhibition of HDAC10 (unknown origin) incubated for 30 mins in presence of BSA and DTT by fluorescence assay. A digest of the protocol: as §1

In data set [4] the target is T4, Protein deacetylase HDAC6 (Homo sapiens, UniProt Q9UBN7).
T4 sequence (Q9UBN7 whole entry): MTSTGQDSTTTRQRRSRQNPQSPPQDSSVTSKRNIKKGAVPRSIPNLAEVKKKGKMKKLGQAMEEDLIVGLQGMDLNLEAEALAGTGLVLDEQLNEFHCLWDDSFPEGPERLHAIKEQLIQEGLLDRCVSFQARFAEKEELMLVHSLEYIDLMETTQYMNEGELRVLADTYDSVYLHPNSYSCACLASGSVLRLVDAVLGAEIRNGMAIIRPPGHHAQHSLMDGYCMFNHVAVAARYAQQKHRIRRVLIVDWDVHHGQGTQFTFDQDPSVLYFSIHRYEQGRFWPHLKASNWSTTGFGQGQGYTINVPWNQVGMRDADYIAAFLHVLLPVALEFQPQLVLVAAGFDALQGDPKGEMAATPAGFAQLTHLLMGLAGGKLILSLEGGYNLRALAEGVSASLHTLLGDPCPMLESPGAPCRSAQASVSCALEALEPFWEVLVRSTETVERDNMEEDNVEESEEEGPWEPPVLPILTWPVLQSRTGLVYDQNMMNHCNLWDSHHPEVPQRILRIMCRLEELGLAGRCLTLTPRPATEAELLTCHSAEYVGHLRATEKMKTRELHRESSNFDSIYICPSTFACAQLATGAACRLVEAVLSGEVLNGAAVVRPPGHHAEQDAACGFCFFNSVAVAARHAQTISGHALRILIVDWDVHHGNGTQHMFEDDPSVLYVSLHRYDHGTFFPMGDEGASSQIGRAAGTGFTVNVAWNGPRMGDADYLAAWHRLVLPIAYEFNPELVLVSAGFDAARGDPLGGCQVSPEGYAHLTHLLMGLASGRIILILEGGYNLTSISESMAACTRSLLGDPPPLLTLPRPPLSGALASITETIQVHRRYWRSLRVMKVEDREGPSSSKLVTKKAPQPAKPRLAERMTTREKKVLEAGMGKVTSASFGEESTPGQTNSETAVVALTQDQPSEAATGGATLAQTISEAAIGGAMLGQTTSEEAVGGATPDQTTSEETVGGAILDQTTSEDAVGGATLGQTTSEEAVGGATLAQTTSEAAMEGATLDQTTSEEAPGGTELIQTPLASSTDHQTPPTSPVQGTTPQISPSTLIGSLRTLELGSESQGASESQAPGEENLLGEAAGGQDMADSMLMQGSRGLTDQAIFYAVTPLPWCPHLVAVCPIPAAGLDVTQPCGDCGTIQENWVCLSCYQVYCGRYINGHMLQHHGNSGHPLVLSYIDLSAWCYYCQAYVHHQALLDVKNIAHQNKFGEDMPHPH
Description: Inhibition of HDAC6 (unknown origin) incubated for 30 mins in presence of BSA and DTT by fluorescence assay. The method in brief: as §1

For another data set, the system named is Serum. Description: Drug metabolism in mouse serum assessed as largazole thiol formation after 0.25 to 1440 mins by HPLC-MS method. Type of data set: ADME, cell-free.
Data set [5] in a line: Drug metabolism in human HCT116 cells protein lysate solution assessed as largazole thiol formation at 25 ug/mL after 1 hr by HPLC-MS method. Format: ADME, cell-based. As to conditions: hct-116, 1 h; call rule not given here.

Bounds are passed on as bounds.

T1 sequence (Q9UKV0 whole entry): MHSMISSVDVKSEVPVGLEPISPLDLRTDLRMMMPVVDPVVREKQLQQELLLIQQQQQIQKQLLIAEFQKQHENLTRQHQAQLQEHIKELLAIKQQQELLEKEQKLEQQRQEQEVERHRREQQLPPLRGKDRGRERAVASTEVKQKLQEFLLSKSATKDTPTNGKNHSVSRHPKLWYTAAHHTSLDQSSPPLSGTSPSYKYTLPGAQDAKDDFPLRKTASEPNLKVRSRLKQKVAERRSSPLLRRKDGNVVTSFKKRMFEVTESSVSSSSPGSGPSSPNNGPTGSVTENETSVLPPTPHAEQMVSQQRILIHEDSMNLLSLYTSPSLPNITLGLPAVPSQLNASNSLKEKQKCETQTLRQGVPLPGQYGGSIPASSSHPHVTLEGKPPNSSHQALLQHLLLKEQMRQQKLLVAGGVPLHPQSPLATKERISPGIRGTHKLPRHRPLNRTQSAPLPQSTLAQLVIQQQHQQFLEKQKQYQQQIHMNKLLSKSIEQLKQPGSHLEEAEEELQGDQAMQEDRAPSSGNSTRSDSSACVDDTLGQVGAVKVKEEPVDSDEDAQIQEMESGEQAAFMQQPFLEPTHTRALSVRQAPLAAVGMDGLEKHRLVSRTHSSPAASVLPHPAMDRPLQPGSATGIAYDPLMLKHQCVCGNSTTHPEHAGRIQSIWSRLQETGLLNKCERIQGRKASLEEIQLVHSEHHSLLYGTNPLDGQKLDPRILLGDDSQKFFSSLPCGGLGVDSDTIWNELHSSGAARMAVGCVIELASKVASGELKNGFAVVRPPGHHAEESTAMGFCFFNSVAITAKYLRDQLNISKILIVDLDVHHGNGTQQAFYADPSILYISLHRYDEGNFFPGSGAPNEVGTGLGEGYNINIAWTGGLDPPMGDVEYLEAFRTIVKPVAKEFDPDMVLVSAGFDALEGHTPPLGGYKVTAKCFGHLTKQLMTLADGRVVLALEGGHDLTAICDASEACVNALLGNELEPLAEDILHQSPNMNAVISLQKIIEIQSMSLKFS
Sequence of Histone deacetylase 3 (O15379 whole entry): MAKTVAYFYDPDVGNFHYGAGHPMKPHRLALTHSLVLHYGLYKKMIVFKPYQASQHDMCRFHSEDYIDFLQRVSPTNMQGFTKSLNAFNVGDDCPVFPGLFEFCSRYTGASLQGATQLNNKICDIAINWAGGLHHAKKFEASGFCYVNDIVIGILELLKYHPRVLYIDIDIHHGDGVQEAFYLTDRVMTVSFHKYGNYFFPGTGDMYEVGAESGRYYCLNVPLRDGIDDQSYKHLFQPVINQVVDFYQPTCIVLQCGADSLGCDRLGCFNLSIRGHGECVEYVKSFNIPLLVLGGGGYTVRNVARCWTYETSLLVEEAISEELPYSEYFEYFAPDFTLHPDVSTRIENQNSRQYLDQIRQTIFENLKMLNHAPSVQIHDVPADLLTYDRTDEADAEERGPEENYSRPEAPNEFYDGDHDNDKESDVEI
Sequence of Histone deacetylase 2 (Q92769 whole entry): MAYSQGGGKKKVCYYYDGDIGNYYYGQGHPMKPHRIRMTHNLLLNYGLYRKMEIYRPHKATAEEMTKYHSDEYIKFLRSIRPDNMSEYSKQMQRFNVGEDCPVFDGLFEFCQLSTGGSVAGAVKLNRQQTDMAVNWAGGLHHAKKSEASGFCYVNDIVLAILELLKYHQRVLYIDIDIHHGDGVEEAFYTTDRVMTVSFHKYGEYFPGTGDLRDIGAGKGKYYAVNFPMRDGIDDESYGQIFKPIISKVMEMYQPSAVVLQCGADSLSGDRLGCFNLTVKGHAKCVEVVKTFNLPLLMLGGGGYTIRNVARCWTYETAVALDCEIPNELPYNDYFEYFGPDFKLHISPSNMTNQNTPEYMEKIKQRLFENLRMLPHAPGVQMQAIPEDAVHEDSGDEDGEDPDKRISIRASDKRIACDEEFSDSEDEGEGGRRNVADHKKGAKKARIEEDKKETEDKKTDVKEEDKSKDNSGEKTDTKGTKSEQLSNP
Sequence of Histone deacetylase 4 (P56524 whole entry): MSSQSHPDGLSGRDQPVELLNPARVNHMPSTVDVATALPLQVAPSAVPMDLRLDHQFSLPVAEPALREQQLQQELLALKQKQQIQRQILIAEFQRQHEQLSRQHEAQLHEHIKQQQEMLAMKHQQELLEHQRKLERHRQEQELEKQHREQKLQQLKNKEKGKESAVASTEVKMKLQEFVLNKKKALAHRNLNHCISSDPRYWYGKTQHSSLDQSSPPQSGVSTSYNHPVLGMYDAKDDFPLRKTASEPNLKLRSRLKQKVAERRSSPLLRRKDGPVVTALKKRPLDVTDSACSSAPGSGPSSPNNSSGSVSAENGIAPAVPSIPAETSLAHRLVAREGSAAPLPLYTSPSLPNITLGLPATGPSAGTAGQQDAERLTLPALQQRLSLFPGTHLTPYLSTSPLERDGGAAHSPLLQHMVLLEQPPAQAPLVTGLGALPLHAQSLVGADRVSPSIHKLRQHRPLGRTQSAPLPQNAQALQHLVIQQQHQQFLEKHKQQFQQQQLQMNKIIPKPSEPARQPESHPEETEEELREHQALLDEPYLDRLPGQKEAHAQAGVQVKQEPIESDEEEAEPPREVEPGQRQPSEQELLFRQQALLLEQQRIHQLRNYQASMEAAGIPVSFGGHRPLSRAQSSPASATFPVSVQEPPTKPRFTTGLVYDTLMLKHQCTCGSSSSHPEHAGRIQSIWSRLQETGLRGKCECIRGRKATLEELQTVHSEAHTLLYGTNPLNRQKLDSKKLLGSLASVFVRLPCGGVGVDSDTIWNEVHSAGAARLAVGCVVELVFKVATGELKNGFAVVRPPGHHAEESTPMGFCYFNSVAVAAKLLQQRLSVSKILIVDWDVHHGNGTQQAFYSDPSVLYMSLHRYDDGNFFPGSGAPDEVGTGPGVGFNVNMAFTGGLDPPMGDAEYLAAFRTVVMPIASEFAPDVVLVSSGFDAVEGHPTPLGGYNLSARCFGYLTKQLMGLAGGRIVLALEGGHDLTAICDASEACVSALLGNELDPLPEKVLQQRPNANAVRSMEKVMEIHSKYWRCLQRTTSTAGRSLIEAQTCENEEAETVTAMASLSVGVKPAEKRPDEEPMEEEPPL
Sequence of Histone deacetylase 5 (Q9UQL6 whole entry, canonical isoform): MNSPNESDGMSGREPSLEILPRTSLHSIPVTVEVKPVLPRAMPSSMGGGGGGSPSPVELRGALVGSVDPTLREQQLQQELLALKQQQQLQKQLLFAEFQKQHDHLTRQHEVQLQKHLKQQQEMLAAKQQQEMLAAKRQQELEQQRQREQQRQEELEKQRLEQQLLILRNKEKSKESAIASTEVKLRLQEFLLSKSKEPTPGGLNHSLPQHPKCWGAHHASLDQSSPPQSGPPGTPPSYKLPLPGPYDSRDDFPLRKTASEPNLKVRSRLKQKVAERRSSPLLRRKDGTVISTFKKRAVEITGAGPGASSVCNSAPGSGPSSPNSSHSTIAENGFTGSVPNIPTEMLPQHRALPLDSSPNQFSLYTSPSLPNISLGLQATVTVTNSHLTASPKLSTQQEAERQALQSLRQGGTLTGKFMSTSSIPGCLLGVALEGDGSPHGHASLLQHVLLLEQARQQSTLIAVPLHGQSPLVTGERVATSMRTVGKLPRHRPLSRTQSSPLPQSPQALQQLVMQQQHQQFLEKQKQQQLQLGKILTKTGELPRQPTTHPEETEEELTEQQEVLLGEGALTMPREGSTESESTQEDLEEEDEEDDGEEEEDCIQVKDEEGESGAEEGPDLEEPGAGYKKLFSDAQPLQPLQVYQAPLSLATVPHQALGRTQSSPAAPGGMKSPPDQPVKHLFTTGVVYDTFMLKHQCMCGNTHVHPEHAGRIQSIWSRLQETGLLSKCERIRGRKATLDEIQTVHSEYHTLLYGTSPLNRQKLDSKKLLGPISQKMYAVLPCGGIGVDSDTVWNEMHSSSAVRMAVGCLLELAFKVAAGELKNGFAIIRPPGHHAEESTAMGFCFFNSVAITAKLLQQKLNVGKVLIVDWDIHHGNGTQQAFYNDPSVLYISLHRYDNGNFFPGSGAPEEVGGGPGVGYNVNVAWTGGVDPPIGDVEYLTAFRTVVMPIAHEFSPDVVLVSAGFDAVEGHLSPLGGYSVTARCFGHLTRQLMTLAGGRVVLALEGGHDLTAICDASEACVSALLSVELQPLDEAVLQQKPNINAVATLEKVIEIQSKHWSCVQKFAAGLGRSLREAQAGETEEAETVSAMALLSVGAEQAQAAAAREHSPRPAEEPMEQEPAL

As for `CC(C)[C@@H]1NC(=O)[C@]2(C)CSC(=N2)c2csc(n2)CNC(=O)C[C@@H](/C=C/CCSSC[C@H](NC(=O)OC(C)(C)C)C(=O)OC(C)(C)C)OC1=O`, the inhibition at Histone deacetylase 5, on Histone deacetylase 4 and on Histone deacetylase 9 [2] was less than 20% in each case. Further, the IC50 entry on Histone deacetylase 9 [1] was “Not Active”; on Histone deacetylase 2 it was 0.9 nM; on Histone deacetylase 3 it was 0.6 nM; at Histone deacetylase 11, 0.2 nM; in data set [3] it was 0.5 nM; in data set [4], 135 nM.

Consider `CC(C)[C@@H]1NC(=O)[C@]2(C)CSC(=N2)c2csc(n2)CNC(=O)C[C@@H](/C=C/CCSSCC/C=C/[C@@H]2CC(=O)NCc3nc(cs3)C3=N[C@@](C)(CS3)C(=O)N[C@@H](C(C)C)C(=O)O2)OC1=O`, for which the inhibition on Histone deacetylase 5, on Histone deacetylase 4 and on Histone deacetylase 9 [2] was less than 20% in each case. The half-inhibitory concentration (IC50) result is “Not Active” on Histone deacetylase 9 [1]; 0.5 nM at Histone deacetylase 2; 0.3 nM on Histone deacetylase 3; 0.1 nM on Histone deacetylase 11; 0.2 nM in data set [3]; 61 nM in data set [4]. Besides, the Drug metabolism entry in the data set with Serum is given as “metabolite_notdetected”; in [5] it was “metabolite_detected”.

What is called inhibition is the relative decrease from the control value, in per cent. One may read the IC50 as the concentration at which inhibition is half-maximal.
